Screening results deposited in PubChem BioAssay by Broad Institute.
GSK3 alpha inh – human GSK-3 alpha kinase inhibition; P49840; ADP-Glo luminescence, 60 min; inhibition, % at 10 µM; hit rate 0.1% among 320,000; AID 2650;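 active = more than half of replicates show inhibition above 20%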;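 also: GST-tagged GSK-3 alpha with peptide substrate and 25 µM ATP; 0% = DMSO neutral wells and 100% = GW8510 positive control wells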
Rce1 inh – yeast Ras-converting enzyme inhibition; Q03530; yeast membranes, quenched prenylated peptide cleavage fluorescence; calls only; hit rate 0.27% among 290,000;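 active = fall in fluorescence gain of 50% or more versus controls, with final raw signal at or below 3038400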;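 also: plate controls were neutral control wells for no effect and wells lacking membranes for full effect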
DYRK1A inh – inhibitors of rat Dyrk1A kinase. Q63470. hit rate 0.43% among 310,000. ADP-Glo luminescence, NFATc1 peptide. inhibition, % at 12.5 µM; in the data active = inhibition above about 50%;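 also: plate controls were vehicle with enzyme for no effect and no enzyme for full effect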
STK33 inh – inhibitors of human STK33 kinase; inhibition, % at 10 µM; purified STK33, MBP phosphorylation, ADP-Glo luminescence; Q9BYT3; AID 2661; hit rate 0.073% among 320,000;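 active = inhibition at or above 25%, using the most active replicate where run in duplicate; inactive = inhibition below 25%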
AI-2 QS modul – Vibrio harveyi AI-2 quorum sensing modulation; Vibrio harveyi JMH597 AI-2 luminescence/OD600 ratio, 9 h; hits give low values; strain lacks LuxN and CqsS sensors; 0 = neutral-control median; activity change, % at 7.5 µM; hit rate 0.4% among 300,000; AID 2094; in the data active = activity change below about -75%, passing the limit was not always enough;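 also: luminescence divided by OD600 gain over 9 h not by final OD600 alone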
GSK3B inh – inhibitors of human GSK3beta kinase | GST-GSK3beta kinase, ADP-Glo luminescence, 60 min; hits give low values | activity score (negative = inhibition), % at 10 µM | hit rate 0.038% among 300,000;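 active = more than half of replicate wells score below -50%, meaning over 50% inhibition versus plate controls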;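 also: 0% = median DMSO wells and -100% = median GW8510 positive control wells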
Target sequence (P49841 whole entry, looked up): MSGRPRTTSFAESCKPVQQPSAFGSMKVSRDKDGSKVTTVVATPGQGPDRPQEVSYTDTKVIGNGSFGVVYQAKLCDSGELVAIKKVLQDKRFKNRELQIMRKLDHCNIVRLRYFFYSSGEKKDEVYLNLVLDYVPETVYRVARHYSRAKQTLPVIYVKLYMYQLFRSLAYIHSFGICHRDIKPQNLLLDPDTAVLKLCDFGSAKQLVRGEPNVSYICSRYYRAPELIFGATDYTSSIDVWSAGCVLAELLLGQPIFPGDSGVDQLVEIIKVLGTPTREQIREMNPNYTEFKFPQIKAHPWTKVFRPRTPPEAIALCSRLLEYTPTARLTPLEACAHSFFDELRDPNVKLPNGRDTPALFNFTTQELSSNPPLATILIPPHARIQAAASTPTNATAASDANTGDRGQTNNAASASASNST
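Test system: GST-tagged human GSK3beta kinase, cell-free; evaluation: activity score scaled between in-plate DMSO and GW8510 controls; measured by: ADP-Glo luminescence; incubation: 60 min reaction, RT; benchmarks: DMSO and 20 µM GW8510; reagent: peptide substrate plus 25 µM ATP (final); medium: Tris/MgCl2 kinase buffer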
ADP-Glo artifact – interferes with ADP-Glo luciferase readout without Dyrk1A. shares compounds with DYRK1A inh. ADP-Glo luciferase artifact assay, no Dyrk1A, luminescence. AC50, µM (highest dose often 12 µM), for the others: at the top dose activity change, negative = inhibition. 1,300 tested, under 10 active;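 active = fitted half-maximal dose AC50 no more than ten times the top valid tested dose, with luminescence dropping as dose rises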
Numbers without * were called inactive; i = inactive; ? = inconclusive; nt = no result shown; + = active, no number. A selection: hits, their analogues and other compounds. The true share with any hit is near 0.99%.

SMILES	GSK3 alpha inh	Rce1 inh	DYRK1A inh	STK33 inh	AI-2 QS modul	GSK3B inh	ADP-Glo artifact
Cc1cccc(OCC(=O)Nc2nc3ccc([N+](=O)[O-])cc3s2)c1	-3	i	64*	1	-53	-3	6%
CCOC(=O)c1c(S(=O)(=O)N2CCCCC2C)c(C)n(C)c1C (stereo not drawn)	nt	i	-5	-1	3	1	nt
Cc1ccc(C2/C(=C(\O)c3ccc4c(c3)OCCO4)C(=O)C(=O)N2CC2CCCO2)cc1 (stereo not drawn)	nt	i	-6	0	37	5	nt
COCCNc1cc(C)nc2c(-c3ccccc3OC)c(C)nn12	-6	i	57*	0	18	0	11%
Cc1ccc2nc(NC(=O)CCCC(=O)O)sc2c1	1	nt	62*	-1	14	-3	9%
O=C(O)COc1ccc(/C=C/c2nc3ccc([N+](=O)[O-])cc3s2)cc1	-2	i	87*	21	13	0	8%
Cc1ccc(S(=O)(=O)/N=C2\C=C(Nc3cccc(C(=O)O)c3)C(=O)c3ccccc32)c(C)c1	15	i	76*	7	15	1	6%
O=C1CCC(=O)c2ccc3c4c(ccc1c24)CC3	nt	nt	24	nt	nt	nt	nt
O=c1nc2n(c3sc4c(c13)CCCC4)C(CBr)CS2 (stereo not drawn)	2	i	51*	-1	25	-4	7%
CC1(C)C2CCC1(C)C(SC(=N)N)C2 (stereo not drawn)	nt	nt	-1	nt	nt	nt	nt
O=c1c2c3c(sc2n2c(=S)[nH]nc2n1-c1ccccc1)CCC3	15	i	55*	1	11	-6	9%
S=c1[nH]cc(-c2ccc(Cl)cc2)n1Cc1ccccc1	0	i	55*	-1	8	1	9%
Cc1ccc(C2C3=C(CC(C)(C)CC3=O)Nc3[nH]c(=S)[nH]c(=O)c32)cc1 (stereo not drawn)	nt	i	-5	-1	38	-2	nt
COc1ccc2c(c1)-c1nc(NC(=O)c3ccco3)sc1CC2	-1	i	35	1	15	2	nt
Cc1cc(C(=O)CSc2nn(-c3ccccc3)c(=S)s2)c(C)n1Cc1ccco1	4	i	57*	-1	15	-1	5%
CC1CCC(NC(=O)c2cc(S(=O)(=O)N3CCCCC3)c[nH]2)CC1 (stereo not drawn)	1	i	57*	-2	8	4	8%
O=c1cc(-c2ccccc2Cl)oc2c(NS(=O)(=O)c3ccccc3C(F)(F)F)ccc(O)c12	0	i	59*	0	16	-2	7%
O=C1C(C=NCc2ccncc2)=C(O)c2ccccc21	2	i	66*	1	44	4	10%
COC(C/C=C\C(=O)[C@@H](C)OCc1ccccc1)OC	-4	i	nt	1	19	-2	nt
N#C/C(=C/c1ccc(O)c(O)c1)c1nc2ccccc2[nH]1	10	i	67*	7	40	-2	9%
Cc1ccccc1C(=O)Nc1ccccc1C(=O)N1CCC(C)CC1	1	i	-6	0	18	-1	nt
FC(F)(F)c1ccc(C2Nc3cccc4cccc(c34)N2)cc1	nt	nt	7	nt	nt	nt	nt
COc1ccc(NC(=S)N(CCc2c(C)[nH]c3ccccc23)Cc2cccnc2)cc1	0	i	60*	0	11	3	9%
O=C(NN1C(=O)/C(=C\c2ccc(O)c([N+](=O)[O-])c2)SC1=S)c1ccccc1Cl	-5	i	79*	0	28	6	5%
COc1ccc(S(=O)(=O)N(CC(=O)NCc2ccncc2)c2cc(C)cc(C)c2)cc1OC	2	i	-3	0	4	1	nt
SMILES	GSK3 alpha inh	Rce1 inh	DYRK1A inh	STK33 inh	AI-2 QS modul	GSK3B inh	ADP-Glo artifact
COc1ccc(S(=O)(=O)Nc2ccc3cn[nH]c3c2)cc1C	-1	i	4	1	9	-3	nt
c1ccc2c3c([nH]c2c1)-c1[nH]ncc1CC3	36	i	56*	32*	11	0	10%
Cc1ccc(CNC(=O)CO/N=C/c2ccc3c(c2)OCO3)cc1	6	i	-2	0	19	1	nt
CCSC1OC(C(COC(C)=O)OC(C)=O)C(OC(C)=O)C1NC(C)=S (stereo not drawn)	nt	nt	1	nt	nt	nt	nt
O=C1c2ccccc2C(=O)C1c1ccccn1	8	i	61*	35*	25	-3	12%
NC(=O)c1c(NC(=O)c2ccc(N3C(=O)CCC3=O)cc2)sc2c1CCCC2	1	nt	60*	6	nt	nt	13%
CC(Nc1nc(-c2cccnc2)nc2ccccc12)c1ccc(F)cc1 (stereo not drawn)	3	i	62*	-1	12	1	10%
Nc1cc2ccncc2c2ccccc12	1	?	73*	19	32	-2	9%
COc1ccc(C(=O)c2sc(Nc3ccccc3)nc2C)cc1	4	i	4	2	4	0	nt
Cc1ccc(S(=O)(=O)/N=C2\C=C(Nc3cccc(C(=O)O)c3)C(=O)c3ccccc32)cc1	4	i	51*	8	20	-2	8%
